Experimental data reported in ChEMBL document CHEMBL1150387, “Development and experimental validation of a docking strategy for the generation of kinase-targeted libraries” (J Med Chem, 2008).

Legend:
[1] = Inhibition of IRK at 10 uM by HTRF assay relative to control
How it was run: (§1)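 HTRF kinase assay, one panel of kinases. Inhibitor stock 50 µM in 100% DMSO; tested at 10 µM. ATP and substrate at final levels near Km. Final buffer: 50 mM Hepes/NaOH pH 7.4, 40 µM Na3VO4, 0.005% Tween-20, 1 mM DTT, MnCl2 or MgCl2 at kinase-dependent levels. Started by adding ATP/substrate. Reaction run at room temperature, time varied by kinase. Detection mix in 50 mM Hepes pH 7.4, 0.1% BSA, 150 mM KF, incubated ≥1 h at room temperature. Activity expressed as % of uninhibited control; n=2.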

[2] = biological target: Insulin-like growth factor 1 receptor (Homo sapiens) (UniProt P08069); assay: Inhibition of IGF1R at 10 uM by HTRF assay relative to control; how it was run: as §1
[3] = biological target: Receptor-type tyrosine-protein kinase FLT3 (Homo sapiens) (UniProt P36888); assay: Inhibition of FLT3 at 10 uM by HTRF assay relative to control; how it was run: as §1
[4] = biological target: Fibroblast growth factor receptor 1 (Homo sapiens) (UniProt P11362); assay: Inhibition of FGFR1 at 10 uM by HTRF assay relative to control; how it was run: as §1
[5] = biological target: Epidermal growth factor receptor (Homo sapiens) (UniProt P00533); assay: Inhibition of EGFR at 10 uM by HTRF assay relative to control; how it was run: as §1
[6] = biological target: Mitogen-activated protein kinase 8 (Homo sapiens) (UniProt P45983); assay: Inhibition of JNK1 at 10 uM by HTRF assay relative to control; how it was run: as §1
[7] = biological target: T1, Inhibitor of nuclear factor kappa-B kinase subunit beta (Homo sapiens) (UniProt O14920); assay: Inhibition of IKK-beta at 10 uM by HTRF assay relative to control; how it was run: as §1
T1 sequence (whole entry): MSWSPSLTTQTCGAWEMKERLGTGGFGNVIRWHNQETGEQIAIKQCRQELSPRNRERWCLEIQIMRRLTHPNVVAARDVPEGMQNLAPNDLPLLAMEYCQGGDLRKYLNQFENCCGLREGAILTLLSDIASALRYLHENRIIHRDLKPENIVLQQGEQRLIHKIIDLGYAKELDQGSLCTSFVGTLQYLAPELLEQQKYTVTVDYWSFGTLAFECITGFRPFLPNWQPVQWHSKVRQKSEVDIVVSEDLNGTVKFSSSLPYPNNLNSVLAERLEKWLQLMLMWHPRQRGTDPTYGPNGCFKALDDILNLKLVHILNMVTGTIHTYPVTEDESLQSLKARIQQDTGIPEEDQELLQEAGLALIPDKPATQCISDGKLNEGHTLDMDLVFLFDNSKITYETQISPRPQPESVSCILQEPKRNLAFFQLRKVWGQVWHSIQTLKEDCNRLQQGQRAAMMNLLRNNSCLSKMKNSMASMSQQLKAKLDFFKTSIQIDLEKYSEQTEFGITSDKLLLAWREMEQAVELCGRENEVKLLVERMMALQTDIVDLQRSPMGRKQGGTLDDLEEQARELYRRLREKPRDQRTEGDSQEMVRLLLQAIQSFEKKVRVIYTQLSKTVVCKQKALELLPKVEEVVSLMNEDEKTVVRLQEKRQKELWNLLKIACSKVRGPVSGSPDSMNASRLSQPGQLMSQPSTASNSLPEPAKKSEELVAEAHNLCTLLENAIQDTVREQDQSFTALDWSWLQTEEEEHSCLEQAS

[8] = biological target: Cyclin-dependent kinase 1 (Homo sapiens) (UniProt P06493); assay: Inhibition of CDK1 at 10 uM by HTRF assay relative to control; how it was run: as §1
[9] = biological target: T2, Serine/threonine-protein kinase Chk1 (Homo sapiens) (UniProt O14757); assay: Inhibition of CHK1 at 10 uM by HTRF assay relative to control; how it was run: as §1
T2 sequence (whole entry): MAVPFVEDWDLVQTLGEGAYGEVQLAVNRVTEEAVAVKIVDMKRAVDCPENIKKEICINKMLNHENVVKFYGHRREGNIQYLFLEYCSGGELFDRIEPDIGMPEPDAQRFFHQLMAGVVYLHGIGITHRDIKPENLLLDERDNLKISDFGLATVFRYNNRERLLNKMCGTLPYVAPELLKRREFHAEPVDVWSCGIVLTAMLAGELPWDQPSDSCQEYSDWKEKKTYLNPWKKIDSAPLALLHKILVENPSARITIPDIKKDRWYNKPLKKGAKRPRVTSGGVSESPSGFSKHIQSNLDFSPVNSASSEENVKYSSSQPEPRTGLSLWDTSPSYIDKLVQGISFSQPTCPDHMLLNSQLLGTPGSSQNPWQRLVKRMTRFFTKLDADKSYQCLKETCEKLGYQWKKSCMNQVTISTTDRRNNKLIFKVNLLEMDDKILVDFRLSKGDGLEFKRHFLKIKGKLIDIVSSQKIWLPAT

[10] = biological target: Calcium/calmodulin-dependent protein kinase type II subunit alpha (Homo sapiens) (UniProt Q9UQM7); assay: Inhibition of CaMK2alpha at 10 uM by HTRF assay relative to control; how it was run: as §1
[11] = biological target: Ribosomal protein S6 kinase alpha-3 (Homo sapiens) (UniProt P51812); assay: Inhibition of RSK2 at 10 uM by HTRF assay relative to control; how it was run: as §1
[12] = biological target: Rho-associated protein kinase 2 (Homo sapiens) (UniProt O75116); assay: Inhibition of ROCK2 at 10 uM by HTRF assay relative to control; how it was run: as §1
[13] = biological target: Protein kinase C alpha type (Homo sapiens) (UniProt P17252); assay: Inhibition of PKCalpha at 10 uM by HTRF assay relative to control; how it was run: as §1
[14] = biological target: RAC-alpha serine/threonine-protein kinase (Homo sapiens) (UniProt P31749); assay: Inhibition of AKT1/PKBalpha at 10 uM by HTRF assay relative to control; how it was run: as §1
[15] = biological target: Proto-oncogene tyrosine-protein kinase Src (Homo sapiens) (UniProt P12931); assay: Inhibition of Src at 10 uM by HTRF assay relative to control; how it was run: as §1
[16] = biological target: Tyrosine-protein kinase Lck (Homo sapiens) (UniProt P06239); assay: Inhibition of Lck at 10 uM by HTRF assay relative to control; how it was run: as §1
[17] = biological target: Tyrosine-protein kinase Fes/Fps (Homo sapiens) (UniProt P07332); assay: Inhibition of FES at 10 uM by HTRF assay relative to control; how it was run: as §1
[18] = biological target: Protein-tyrosine kinase 6 (Homo sapiens) (UniProt Q13882); assay: Inhibition of Brk at 10 uM by HTRF assay relative to control; how it was run: as §1
[19] = biological target: Vascular endothelial growth factor receptor 2 (Homo sapiens) (UniProt P35968); assay: Inhibition of KDR at 10 uM by HTRF assay relative to control; how it was run: as §1
Sequence of Vascular endothelial growth factor receptor 2 (Homo sapiens) (P35968 whole entry): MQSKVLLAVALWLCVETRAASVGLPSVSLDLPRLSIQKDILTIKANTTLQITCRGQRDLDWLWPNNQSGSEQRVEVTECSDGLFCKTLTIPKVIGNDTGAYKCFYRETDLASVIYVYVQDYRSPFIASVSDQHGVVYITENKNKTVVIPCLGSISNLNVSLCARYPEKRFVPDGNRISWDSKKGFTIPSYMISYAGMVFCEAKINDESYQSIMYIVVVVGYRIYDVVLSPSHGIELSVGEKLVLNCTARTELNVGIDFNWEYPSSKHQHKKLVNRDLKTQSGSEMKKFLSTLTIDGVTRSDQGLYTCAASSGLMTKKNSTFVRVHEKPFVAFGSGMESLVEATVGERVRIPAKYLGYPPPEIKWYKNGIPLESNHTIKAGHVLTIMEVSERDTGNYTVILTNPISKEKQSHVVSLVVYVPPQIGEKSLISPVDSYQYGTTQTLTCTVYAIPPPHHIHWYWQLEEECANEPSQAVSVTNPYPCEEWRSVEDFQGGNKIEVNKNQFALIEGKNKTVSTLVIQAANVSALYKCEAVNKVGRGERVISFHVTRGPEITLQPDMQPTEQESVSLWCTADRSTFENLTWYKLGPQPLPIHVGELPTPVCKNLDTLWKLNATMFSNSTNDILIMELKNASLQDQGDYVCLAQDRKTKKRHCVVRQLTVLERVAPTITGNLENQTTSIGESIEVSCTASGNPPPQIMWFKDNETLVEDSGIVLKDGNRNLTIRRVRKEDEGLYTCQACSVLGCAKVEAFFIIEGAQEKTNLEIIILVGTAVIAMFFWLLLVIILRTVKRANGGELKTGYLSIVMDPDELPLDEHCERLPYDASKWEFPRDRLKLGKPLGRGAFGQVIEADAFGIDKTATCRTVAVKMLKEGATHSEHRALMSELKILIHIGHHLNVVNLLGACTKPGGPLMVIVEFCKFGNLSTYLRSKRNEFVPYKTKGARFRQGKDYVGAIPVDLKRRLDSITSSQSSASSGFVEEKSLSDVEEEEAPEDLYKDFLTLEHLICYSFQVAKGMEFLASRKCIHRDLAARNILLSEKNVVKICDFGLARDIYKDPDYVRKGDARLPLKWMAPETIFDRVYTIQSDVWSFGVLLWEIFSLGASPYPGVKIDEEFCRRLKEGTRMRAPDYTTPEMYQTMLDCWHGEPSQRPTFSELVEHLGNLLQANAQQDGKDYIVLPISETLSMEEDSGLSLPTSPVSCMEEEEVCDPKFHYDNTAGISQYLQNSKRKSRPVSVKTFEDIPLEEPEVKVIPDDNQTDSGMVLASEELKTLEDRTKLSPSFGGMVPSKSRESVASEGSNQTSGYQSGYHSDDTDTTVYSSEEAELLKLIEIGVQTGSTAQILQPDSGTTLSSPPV

Sequence of Proto-oncogene tyrosine-protein kinase Src (Homo sapiens) (P12931 2-536 limits assumed): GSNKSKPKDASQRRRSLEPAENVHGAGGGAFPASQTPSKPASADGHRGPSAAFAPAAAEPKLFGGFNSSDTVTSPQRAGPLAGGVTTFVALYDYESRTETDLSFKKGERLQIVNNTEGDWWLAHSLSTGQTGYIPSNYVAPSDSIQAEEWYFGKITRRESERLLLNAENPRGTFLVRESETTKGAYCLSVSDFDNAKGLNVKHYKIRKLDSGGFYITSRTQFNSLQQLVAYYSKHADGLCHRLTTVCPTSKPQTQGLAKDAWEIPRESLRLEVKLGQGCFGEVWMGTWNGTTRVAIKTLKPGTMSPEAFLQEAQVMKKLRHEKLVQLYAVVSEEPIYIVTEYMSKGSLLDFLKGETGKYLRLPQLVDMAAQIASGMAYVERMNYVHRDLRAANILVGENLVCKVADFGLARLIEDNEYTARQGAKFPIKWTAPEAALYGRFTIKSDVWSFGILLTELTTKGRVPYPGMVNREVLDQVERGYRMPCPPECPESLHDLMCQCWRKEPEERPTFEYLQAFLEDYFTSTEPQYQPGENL
Sequence of Insulin-like growth factor 1 receptor (Homo sapiens) (P08069 31-736 limits assumed): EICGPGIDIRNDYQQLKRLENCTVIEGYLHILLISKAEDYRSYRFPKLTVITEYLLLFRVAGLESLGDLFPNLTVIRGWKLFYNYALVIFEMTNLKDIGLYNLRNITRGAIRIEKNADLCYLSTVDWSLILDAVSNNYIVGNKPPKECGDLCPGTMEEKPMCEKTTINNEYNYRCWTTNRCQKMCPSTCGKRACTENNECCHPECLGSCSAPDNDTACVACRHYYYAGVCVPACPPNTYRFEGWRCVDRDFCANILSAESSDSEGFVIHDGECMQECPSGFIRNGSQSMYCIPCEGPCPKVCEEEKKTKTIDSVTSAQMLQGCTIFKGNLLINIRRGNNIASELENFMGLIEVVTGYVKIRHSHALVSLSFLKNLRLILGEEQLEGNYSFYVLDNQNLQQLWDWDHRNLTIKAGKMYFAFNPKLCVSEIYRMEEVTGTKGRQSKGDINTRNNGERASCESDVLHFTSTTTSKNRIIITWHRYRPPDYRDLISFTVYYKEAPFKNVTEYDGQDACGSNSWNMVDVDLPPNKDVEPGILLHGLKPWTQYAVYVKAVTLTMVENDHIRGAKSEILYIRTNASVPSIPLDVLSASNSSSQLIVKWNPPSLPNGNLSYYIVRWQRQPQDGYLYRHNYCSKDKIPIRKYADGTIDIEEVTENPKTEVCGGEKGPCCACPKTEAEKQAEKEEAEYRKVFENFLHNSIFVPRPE
Sequence of Insulin-like growth factor 1 receptor (Homo sapiens) (P08069 741-1367 limits assumed): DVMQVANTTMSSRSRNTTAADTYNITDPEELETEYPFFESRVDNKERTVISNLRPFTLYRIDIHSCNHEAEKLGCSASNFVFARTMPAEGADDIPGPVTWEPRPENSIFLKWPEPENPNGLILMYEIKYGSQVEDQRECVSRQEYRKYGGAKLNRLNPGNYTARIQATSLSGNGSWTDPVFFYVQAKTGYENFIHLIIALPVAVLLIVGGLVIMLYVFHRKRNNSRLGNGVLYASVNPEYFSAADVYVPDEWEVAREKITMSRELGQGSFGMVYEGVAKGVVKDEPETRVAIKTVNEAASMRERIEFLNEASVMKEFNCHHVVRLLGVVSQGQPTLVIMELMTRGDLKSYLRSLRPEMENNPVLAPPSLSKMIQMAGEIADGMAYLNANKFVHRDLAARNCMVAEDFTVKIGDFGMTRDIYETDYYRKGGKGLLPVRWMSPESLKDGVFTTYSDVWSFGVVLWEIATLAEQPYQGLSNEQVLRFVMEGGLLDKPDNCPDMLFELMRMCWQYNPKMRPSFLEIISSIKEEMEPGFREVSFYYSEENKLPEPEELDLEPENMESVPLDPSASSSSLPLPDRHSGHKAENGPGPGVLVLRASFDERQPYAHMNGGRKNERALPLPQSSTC
Sequence of Calcium/calmodulin-dependent protein kinase type II subunit alpha (Homo sapiens) (Q9UQM7 whole entry): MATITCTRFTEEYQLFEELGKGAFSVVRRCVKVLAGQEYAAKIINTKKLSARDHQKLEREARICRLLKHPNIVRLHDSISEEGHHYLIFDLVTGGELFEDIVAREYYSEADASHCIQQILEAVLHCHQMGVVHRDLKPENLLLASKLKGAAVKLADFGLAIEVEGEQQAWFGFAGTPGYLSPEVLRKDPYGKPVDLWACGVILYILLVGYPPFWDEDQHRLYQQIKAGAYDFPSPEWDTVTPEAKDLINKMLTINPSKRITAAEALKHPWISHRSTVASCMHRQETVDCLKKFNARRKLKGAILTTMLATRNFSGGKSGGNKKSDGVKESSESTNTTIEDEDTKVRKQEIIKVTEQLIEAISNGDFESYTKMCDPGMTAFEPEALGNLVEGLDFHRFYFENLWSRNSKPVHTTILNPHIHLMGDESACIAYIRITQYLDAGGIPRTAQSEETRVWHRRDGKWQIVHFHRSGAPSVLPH
Sequence of Mitogen-activated protein kinase 8 (Homo sapiens) (P45983 whole entry): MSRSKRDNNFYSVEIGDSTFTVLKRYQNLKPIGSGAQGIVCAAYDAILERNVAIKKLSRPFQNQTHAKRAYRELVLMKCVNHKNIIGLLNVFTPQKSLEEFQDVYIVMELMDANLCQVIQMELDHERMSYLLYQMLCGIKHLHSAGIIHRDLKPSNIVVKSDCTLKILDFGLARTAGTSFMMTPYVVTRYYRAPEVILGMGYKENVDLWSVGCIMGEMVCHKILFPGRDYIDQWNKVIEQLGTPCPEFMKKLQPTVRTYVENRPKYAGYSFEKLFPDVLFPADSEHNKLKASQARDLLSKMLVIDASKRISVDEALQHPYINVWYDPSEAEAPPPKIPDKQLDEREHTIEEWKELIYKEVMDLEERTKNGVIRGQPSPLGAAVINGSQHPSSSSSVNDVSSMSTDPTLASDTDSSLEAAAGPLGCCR
Sequence of Ribosomal protein S6 kinase alpha-3 (Homo sapiens) (P51812 whole entry): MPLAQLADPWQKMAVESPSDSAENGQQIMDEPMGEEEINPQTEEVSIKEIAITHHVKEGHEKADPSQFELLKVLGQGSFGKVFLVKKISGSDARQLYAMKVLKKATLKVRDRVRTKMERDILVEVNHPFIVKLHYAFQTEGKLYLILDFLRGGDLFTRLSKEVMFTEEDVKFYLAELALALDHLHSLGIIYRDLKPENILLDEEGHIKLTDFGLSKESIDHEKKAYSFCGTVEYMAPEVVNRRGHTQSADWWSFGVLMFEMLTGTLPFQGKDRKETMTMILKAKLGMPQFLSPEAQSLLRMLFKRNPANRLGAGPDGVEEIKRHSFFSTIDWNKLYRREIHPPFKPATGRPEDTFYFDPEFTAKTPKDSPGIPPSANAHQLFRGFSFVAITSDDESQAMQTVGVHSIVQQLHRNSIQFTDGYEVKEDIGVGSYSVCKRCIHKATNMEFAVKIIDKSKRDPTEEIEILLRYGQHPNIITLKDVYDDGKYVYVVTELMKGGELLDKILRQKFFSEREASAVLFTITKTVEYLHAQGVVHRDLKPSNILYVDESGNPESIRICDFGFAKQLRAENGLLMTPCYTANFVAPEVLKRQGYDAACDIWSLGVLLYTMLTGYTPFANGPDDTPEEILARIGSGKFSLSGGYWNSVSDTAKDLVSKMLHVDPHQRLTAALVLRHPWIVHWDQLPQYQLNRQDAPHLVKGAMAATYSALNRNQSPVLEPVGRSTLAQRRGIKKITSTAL

inhibition [1] [%] | inhibition [2] [%] | inhibition [3] [%] | inhibition [4] [%] | inhibition [5] [%] | inhibition [6] [%] | inhibition [7] [%] | inhibition [8] [%] | inhibition [9] [%] | inhibition [10] [%] | inhibition [11] [%] | inhibition [12] [%] | inhibition [13] [%] | inhibition [14] [%] | inhibition [15] [%] | inhibition [16] [%] | inhibition [17] [%] | inhibition [18] [%] | inhibition [19] [%] | SMILES
0 | 0 | 0 | 19 | 0 | 6 | 1 | 0 | 4 | 0 | 0 | 0 | 0 | 4 | 0 | 0 | 2 | 0 | 3 | CN(C)c1ccc(C(=O)N2CCN(c3ncnc4c3CN(Cc3ccccc3)CC4)CC2)c2ccccc12
0 | 0 | 0 | 30 | 97 | 0 | 8 | 0 | 6 | 0 | 0 | 0 | 5 | 2 | 15 | 10 | 15 | 11 | 31 | Cc1cccc(N(C)c2cc(Nc3cccc(C(=O)N(C)CCc4ccccn4)c3)ncn2)c1
0 | 8 | 1 | 6 | 91 | 71 | 4 | 2 | 5 | 0 | 0 | 12 | 2 | 1 | 10 | 0 | 18 | 16 | 13 | COc1cccc(Nc2cc(Nc3cccc(C(=O)NCCCn4ccnc4)c3)nc(N)n2)c1
0 | 0 | 0 | 16 | 81 | 34 | 10 | 0 | 4 | 0 | 0 | 7 | 0 | 1 | 13 | 22 | 18 | 54 | 35 | O=C(COc1ccccc1)N1CCN(c2nccc(Nc3ccc4ncsc4c3)n2)CC1
0 | 0 | 0 | 0 | 0 | 5 | 1 | 0 | 1 | 0 | 0 | 0 | 0 | 0 | 0 | 0 | 0 | 13 | 5 | COC(=O)C(CO)NC(=O)[C@@H]1CCCN1c1nccc(Oc2cccc(C)c2)n1 (stereo not given in full)
0 | 0 | 0 | 15 | 0 | 4 | 4 | 0 | 3 | 0 | 0 | 0 | 0 | 2 | 2 | 0 | 6 | 0 | 7 | Nc1nc(N2CCOCC2)cc(N2CCC(C(=O)NCCc3ccc(O)cc3)CC2)n1
0 | 0 | 0 | 0 | 5 | 0 | 3 | 0 | 0 | 0 | 0 | 1 | 0 | 0 | 8 | 0 | 1 | 4 | 3 | CN(CCCn1ccnc1)C(=O)[C@@H]1CCCN1c1nccc(Nc2ccccc2)n1
0 | 0 | 0 | 0 | 0 | 6 | 0 | 0 | 0 | 0 | 0 | 0 | 0 | 0 | 0 | 0 | 5 | 0 | 4 | Cc1cccc(Oc2ccnc(N3CCC[C@H]3C(=O)NCc3cccnc3)n2)c1
0 | 0 | 0 | 0 | 0 | 7 | 2 | 0 | 5 | 0 | 0 | 0 | 0 | 0 | 0 | 0 | 0 | 9 | 10 | O=C(c1nc(SCc2ccc(Cl)cc2)n2ccccc12)N1CCN(c2ncnc3c2CN(Cc2ccccc2)CC3)CC1
0 | 6 | 0 | 0 | 0 | 0 | 9 | 0 | 1 | 0 | 0 | 0 | 3 | 0 | 0 | 0 | 0 | 22 | 9 | Cc1cccc(N(C)c2cc(N3CCN(CC(=O)Nc4nc(-c5ccccc5)cs4)CC3)ncn2)c1
0 | 0 | 0 | 0 | 0 | 0 | 1 | 0 | 0 | 0 | 0 | 0 | 0 | 0 | 0 | 0 | 0 | 10 | 1 | Nc1nc(Nc2ccccc2)cc(N2CCC(C(=O)NCCc3ccccn3)CC2)n1
0 | 0 | 0 | 0 | 0 | 0 | 0 | 0 | 5 | 0 | 0 | 0 | 3 | 1 | 5 | 0 | 23 | 0 | 0 | Cc1cccc(Oc2ccnc(N3CCN(CC(=O)Nc4cccc5c4CCCC5)CC3)n2)c1
1 | 8 | 0 | 1 | 0 | 0 | 2 | 0 | 3 | 0 | 0 | 0 | 0 | 0 | 0 | 0 | 2 | 0 | 11 | Cc1cccc(Oc2ccnc(N3CCC[C@H]3C(=O)NCCCn3ccnc3)n2)c1
0 | 0 | 0 | 4 | 0 | 0 | – | 0 | 4 | 0 | 0 | 0 | 0 | 0 | 4 | 0 | 2 | 4 | 4 | O=C(C1CCN(c2nccc(Nc3ccccc3)n2)CC1)N1CC[C@@H](O)C1
